Results reported in ChEMBL document CHEMBL1121616, “Bradykinin analogues containing N alpha-methyl amino acids” (1980).
Where “and” joins values, the source holds several entries; their conditions need not be identical. Identical values can stand only once. Non-standard residues stand in square brackets, D forms with d. Residues, ends and D or L forms follow the SMILES beside them. NMeR = CN[C@@H](CCCNC(=N)N)C(=O)O; NMeF = CN[C@@H](Cc1ccccc1)C(=O)O; Sar = CNCC(=O)O

Key:
Cavia porcellus [1] = organism: Cavia porcellus; test: Compound was evaluated for mean percent change from control contractions of isolated guinea pig ilea produced by Bradykinin (Brdkn) at a concentration of 1 ug/mL; assay type: functional
Method in brief: (§1)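 Isolated guinea pig ileum segments. Two control contractions to each agonist were elicited at regular 3- or 4-min intervals. Three sets of contractions were then elicited in the presence of the test compound, the first set used for equilibration. The mean of the last two treated sets was compared with the mean of the controls and expressed as percent change.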

Cavia porcellus [2] = organism: Cavia porcellus; test: Compound was evaluated for mean percent change from control contractions of isolated guinea pig ilea produced by Prostaglandin E2 (PGE2) at a concentration of 3 ug/mL; assay type: functional; method in brief: as §1
Cavia porcellus [3] = organism: Cavia porcellus; test: Compound was evaluated for mean percent change from control contractions of isolated guinea pig ilea produced by Acetylcholine (ACh) at a concentration of 1 ug/mL; assay type: functional; method in brief: as §1
Cavia porcellus [4] = organism: Cavia porcellus; test: Compound was evaluated for mean percent change from control contractions of isolated guinea pig ilea produced by Bradykinin (Brdkn) at a concentration of 10 ug/mL; assay type: functional; method in brief: as §1
Cavia porcellus [5] = organism: Cavia porcellus; test: Compound was evaluated for muscle stimulating potency in isolated guinea pig ilea relative to bradykinin triacetate (1); assay type: functional, Muscle tissue
Method in brief: (§2)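 Isolated guinea pig ileum segments were used in four-point parallel-line bioassays against bradykinin triacetate, with potency calculated on a weight basis. Doses were given at 4-min intervals in a randomized block design, and the bath was rinsed after peak contraction. Relative potency and fiducial limits were estimated from contraction magnitudes by Finney's method. Only assays without significant deviation from parallelism were accepted.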

Cavia porcellus [6] = organism: Cavia porcellus; test: Compound was evaluated for mean percent change from control contractions of isolated guinea pig ilea produced by Prostaglandin E2 (PGE2) at a concentration of 1 ug/mL; assay type: functional; method in brief: as §1
Cavia porcellus [7] = organism: Cavia porcellus; test: Compound was evaluated for mean percent change from control contractions of isolated guinea pig ilea produced by Acetylcholine (ACh) at a concentration of 10 ug/mL; assay type: functional; method in brief: as §1
Cavia porcellus [8] = organism: Cavia porcellus; test: Compound was evaluated for mean percent change from control contractions of isolated guinea pig ilea produced by Prostaglandin E2 (PGE2) at a concentration of 10 ug/mL; assay type: functional; method in brief: as §1
Cavia porcellus [9] = organism: Cavia porcellus; test: Compound was evaluated for mean percent change from control contractions of isolated guinea pig ilea produced by Acetylcholine (ACh) at a concentration of 3 ug/mL; assay type: functional; method in brief: as §1
Cavia porcellus [10] = organism: Cavia porcellus; test: Compound was evaluated for mean percent change from control contractions of isolated guinea pig ilea produced by Bradykinin (Brdkn) at a concentration of 3 ug/mL; assay type: functional; method in brief: as §1
Cavia porcellus [11] = organism: Cavia porcellus; test: Compound was evaluated for mean percent change from control contractions of isolated guinea pig ilea produced by Bradykinin (Brdkn) at a concentration of 30 ug/mL; assay type: functional; method in brief: as §1
Cavia porcellus [12] = organism: Cavia porcellus; test: Compound was evaluated for mean percent change from control contractions of isolated guinea pig ilea produced by Acetylcholine (ACh) at a concentration of 30 ug/mL; assay type: functional; method in brief: as §1
Cavia porcellus [13] = organism: Cavia porcellus; test: Compound was evaluated for mean percent change from control contractions of isolated guinea pig ilea produced by Prostaglandin E2 (PGE2) at a concentration of 30 ug/mL; assay type: functional; method in brief: as §1
Cavia porcellus [14] = organism: Cavia porcellus; test: Compound was evaluated for mean percent change from control contractions of isolated guinea pig ilea produced by Prostaglandin E2 (PGE2) at a concentration of 0.01 ug/mL; assay type: functional; method in brief: as §1
Cavia porcellus [15] = organism: Cavia porcellus; test: Compound was evaluated for mean percent change from control contractions of isolated guinea pig ilea produced by Prostaglandin E2 (PGE2) at a concentration of 10.0 ug/mL; assay type: functional; method in brief: as §1
Cavia porcellus [16] = organism: Cavia porcellus; test: Compound was evaluated for mean percent change from control contractions of isolated guinea pig ilea produced by Bradykinin (Brdkn) at a concentration of 0.1 ug/mL; assay type: functional; method in brief: as §1
Cavia porcellus [17] = organism: Cavia porcellus; test: Compound was evaluated for mean percent change from control contractions of isolated guinea pig ilea produced by Bradykinin (Brdkn) at a concentration of 0.01 ug/mL; assay type: functional; method in brief: as §1
Cavia porcellus [18] = organism: Cavia porcellus; test: Compound was evaluated for mean percent change from control contractions of isolated guinea pig ilea produced by Acetylcholine (ACh) at a concentration of 1.0 ug/mL; assay type: functional; method in brief: as §1
Cavia porcellus [19] = organism: Cavia porcellus; test: Compound was evaluated for mean percent change from control contractions of isolated guinea pig ilea produced by Acetylcholine (ACh) at a concentration of 0.01 ug/mL; assay type: functional; method in brief: as §1
Cavia porcellus [20] = organism: Cavia porcellus; test: Compound was evaluated for mean percent change from control contractions of isolated guinea pig ilea produced by Bradykinin (Brdkn) at a concentration of 10.0 ug/mL; assay type: functional; method in brief: as §1
Cavia porcellus [21] = organism: Cavia porcellus; test: Compound was evaluated for mean percent change from control contractions of isolated guinea pig ilea produced by Acetylcholine (ACh) at a concentration of 0.1 ug/mL; assay type: functional; method in brief: as §1
Cavia porcellus [22] = organism: Cavia porcellus; test: Compound was evaluated for mean percent change from control contractions of isolated guinea pig ilea produced by Bradykinin (Brdkn) at a concentration of 1.0 ug/mL; assay type: functional; method in brief: as §1
Cavia porcellus [23] = organism: Cavia porcellus; test: Compound was evaluated for mean percent change from control contractions of isolated guinea pig ilea produced by Acetylcholine (ACh) at a concentration of 10.0 ug/mL; assay type: functional; method in brief: as §1
Cavia porcellus [24] = organism: Cavia porcellus; test: Compound was evaluated for mean percent change from control contractions of isolated guinea pig ilea produced by Prostaglandin E2 (PGE2) at a concentration of 0.1 ug/mL; assay type: functional; method in brief: as §1
Cavia porcellus [25] = organism: Cavia porcellus; test: Compound was evaluated for muscle stimulating potency in isolated guinea pig ilea; assay type: functional, Muscle tissue; method in brief: as §2

Compound | Change (Cavia porcellus [1]) [%] | Change (Cavia porcellus [2]) [%] | Change (Cavia porcellus [3]) [%] | Change (Cavia porcellus [4]) [%] | Potency (Cavia porcellus [5]) | Change (Cavia porcellus [6]) [%] | Change (Cavia porcellus [7]) [%] | Change (Cavia porcellus [8]) [%] | Change (Cavia porcellus [9]) [%] | Change (Cavia porcellus [10]) [%] | further results
CN(C(=O)[C@@H]1CCCN1C(=O)[C@H](CO)NC(=O)[C@H](Cc1ccccc1)NC(=O)CNC(=O)[C@@H]1CCCN1C(=O)[C@@H]1CCCN1C(=O)[C@@H](N)CCCN=C(N)N)[C@@H](Cc1ccccc1)C(=O)N[C@@H](CCCN=C(N)N)C(=O)O (H-RPPGFSP[NMeF]R-OH) | -27 | -60 | -6 | -97 | 0.015 | -17 | -75 | -88 | -41 | -81 | 
CN(C(=O)[C@H](Cc1ccccc1)NC(=O)[C@@H]1CCCN1C(=O)[C@H](CO)NC(=O)[C@H](Cc1ccccc1)NC(=O)CNC(=O)[C@@H]1CCCN1C(=O)[C@@H]1CCCN1C(=O)[C@@H](N)CCCN=C(N)N)[C@@H](CCCN=C(N)N)C(=O)O |  |  |  | -64 | 0.0046 |  | -28 | 7 |  |  | 
CN(C(=O)CNC(=O)[C@@H]1CCCN1C(=O)[C@@H]1CCCN1C(=O)[C@@H](N)CCCN=C(N)N)[C@@H](Cc1ccccc1)C(=O)N[C@@H](CO)C(=O)N1CCC[C@H]1C(=O)N[C@@H](Cc1ccccc1)C(=O)N[C@@H](CCCN=C(N)N)C(=O)O (H-RPPG[NMeF]SPFR-OH) |  |  |  | -32 | 0.01 |  | -31 | 1 |  |  | 
CN(CC(=O)N[C@@H](Cc1ccccc1)C(=O)N[C@@H](CO)C(=O)N1CCC[C@H]1C(=O)N[C@@H](Cc1ccccc1)C(=O)N[C@@H](CCCN=C(N)N)C(=O)O)C(=O)[C@@H]1CCCN1C(=O)[C@@H]1CCCN1C(=O)[C@@H](N)CCCN=C(N)N (H-RPP[Sar]FSPFR-OH) | 5 | -27 | -32 | -25 | 0.0039 | -20 | -58 | -85 | -9 | 21 | Change (Cavia porcellus [11]): -40%; Change (Cavia porcellus [12]): -70%; Change (Cavia porcellus [13]): -69%
CN[C@@H](CCCN=C(N)N)C(=O)N1CCC[C@H]1C(=O)N1CCC[C@H]1C(=O)NCC(=O)N[C@@H](Cc1ccccc1)C(=O)N[C@@H](CO)C(=O)N1CCC[C@H]1C(=O)N[C@@H](Cc1ccccc1)C(=O)N[C@@H](CCCN=C(N)N)C(=O)O (H-[NMeR]PPGFSPFR-OH) |  |  |  |  | 0.61 |  |  |  |  |  | Change (Cavia porcellus [14]): -28%; Change (Cavia porcellus [15]): -95% and -83%; Change (Cavia porcellus [16]): -100%; Change (Cavia porcellus [17]): -88%; Change (Cavia porcellus [18]): -100%; Change (Cavia porcellus [19]): -29%; Change (Cavia porcellus [20]): -100%; Change (Cavia porcellus [21]): -67%; Change (Cavia porcellus [22]): -100%; Change (Cavia porcellus [23]): -97%; Change (Cavia porcellus [24]): -88%
N=C(N)NCCC[C@H](NC(=O)[C@H](Cc1ccccc1)NC(=O)[C@@H]1CCCN1C(=O)[C@H](CO)NC(=O)[C@H](Cc1ccccc1)NC(=O)CNC(=O)[C@@H]1CCCN1C(=O)[C@@H]1CCCN1C(=O)[C@@H](N)CCCNC(=N)N)C(=O)O [BRADYKININ] (H-RPPGFSPFR-OH) |  |  |  |  |  |  |  |  |  |  | Potency (Cavia porcellus [25]): 1
